Reference: paper PMC3379667 (Diabetes, 2012)
No end group written: not given here.

Experiments:
healthy humans = conditions: intravenous infusion of neurotensin alone; cited from earlier work
[1] = Plasma IR-GIP and IR-xenin levels during and after peptide infusion; format: in vivo; conditions: human, iv, 4 pmol ⋅ kg^−1 ⋅ min^−1
Outline: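 Peptides were infused IV at 4 pmol·kg−1·min−1 in saline with 1% albumin during the graded glucose infusion. Plasma IR-GIP was measured by total-GIP ELISA and IR-xenin by an in-house ELISA. IR-xenin half-life came from levels sampled after infusions stopped (n = 6).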

[2] = test system: humans with NGT, IGT, or T2DM; assay: Symptomatic effects of peptide infusions; format: in vivo, human; conditions: all three groups; for subjects with mild diarrhea and/or loose stools: within several hours of the infusion
[3] = test system: healthy individuals and persons with T2DM; conditions: iv infusion 4 pmol/kg/min, cited from earlier work
[4] = test system: humans with NGT, IGT, or T2DM; assay: Graded glucose infusion; format: in vivo, human; conditions: for increase of ISR iAUC during the first 40 min compared with albumin: P ≤0.0005; for increase of 240-min ISR iAUC/glucose iAUC compared with albumin: P ≤0.007 vs. albumin
Outline: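 Subjects fasted 10 h. Arterialized venous blood was drawn from a hand heated to 50–55°C. Glucose ≥120 mg/dL was lowered to 100–120 mg/dL with IV insulin (∼0.01 units/kg every 30 min), then held stable 20 min. Four blinded 240-min GGIs ≥2 weeks apart gave IV peptide or albumin (peptides 4 pmol·kg−1·min−1 in saline/1% albumin). Glucose measured by glucose oxidase; C-peptide by chemiluminescent immunometric assay; ISR by stochastic deconvolution; iAUCs; mixed-effects models, one-tailed t tests.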

neurotensin
change in blood pressure or plasma levels of glucose, insulin, or glucagon (healthy humans): no significant change

MLTKFETKSARVKGLSFHPKRPWIL [xenin-25, Xenin-25]
half-life [1]: 2.5 ± 0.3 min
increase of resting heart rate [2]: no effect
reduction of mean arterial blood pressure [2]: no effect
subjects with mild diarrhea and/or loose stools [2]: 21%

CC[C@H](C)[C@H](NC(=O)[C@H](CO)NC(=O)[C@H](Cc1ccc(O)cc1)NC(=O)[C@H](CC(=O)O)NC(=O)[C@H](CO)NC(=O)[C@@H](NC(=O)[C@H](Cc1ccccc1)NC(=O)[C@@H](NC(=O)CNC(=O)[C@H](CCC(=O)O)NC(=O)[C@H](C)NC(=O)[C@@H](N)Cc1ccc(O)cc1)[C@@H](C)O)[C@@H](C)CC)C(=O)N[C@@H](C)C(=O)N[C@@H](CCSC)C(=O)N[C@@H](CC(=O)O)C(=O)N[C@@H](CCCCN)C(=O)N[C@H](C(=O)N[C@@H](Cc1c[nH]cn1)C(=O)N[C@@H](CCC(N)=O)C(=O)N[C@@H](CCC(N)=O)C(=O)N[C@@H](CC(=O)O)C(=O)N[C@@H](Cc1ccccc1)C(=O)N[C@H](C(=O)N[C@@H](CC(N)=O)C(=O)N[C@@H](Cc1c[nH]c2ccccc12)C(=O)N[C@@H](CC(C)C)C(=O)N[C@@H](CC(C)C)C(=O)N[C@@H](C)C(=O)N[C@@H](CCC(N)=O)C(=O)N[C@@H](CCCCN)C(=O)NCC(=O)N[C@@H](CCCCN)C(=O)N[C@@H](CCCCN)C(=O)N[C@@H](CC(N)=O)C(=O)N[C@@H](CC(=O)O)C(=O)N[C@@H](Cc1c[nH]c2ccccc12)C(=O)N[C@@H](CCCCN)C(=O)N[C@@H](Cc1c[nH]cn1)C(=O)N[C@@H](CC(N)=O)C(=O)N[C@H](C(=O)N[C@H](C(=O)N[C@@H](CCC(N)=O)C(=O)O)[C@@H](C)O)[C@@H](C)CC)C(C)C)[C@@H](C)CC [GIP, glucose-dependent insulinotropic polypeptide]
increase of resting heart rate [2]: ~8 bpm
reduction of mean arterial blood pressure [2]: 10–15 mmHg
subjects with mild diarrhea and/or loose stools [2]: 14%
increase of insulin release during a hyperglycemic clamp ([3]; healthy individuals): approximately fourfold
effect on insulin release during a hyperglycemic clamp ([3]; persons with T2DM): ineffective
ISR iAUC during the first 40 min of the GGI ([4]; subjects with IGT, G+X vs GIP alone P = 0.002): 10,016 ± 1,524 pmol insulin secreted/40 min
increase of ISR iAUC during the first 40 min compared with albumin ([4]; subjects with IGT): 6.1 fold
increase of 240-min ISR iAUC/glucose iAUC compared with albumin ([4]; subjects with IGT): 1.5 fold
time of peak early insulin secretory response (ISR) ([4]; subjects with IGT, time into the infusions): 20 min
ISR iAUC during the first 40 min of the GGI ([4]; subjects with NGT, G+X vs GIP alone P = 0.048): 7,998 ± 1,263 pmol insulin secreted/40 min
increase of ISR iAUC during the first 40 min compared with albumin ([4]; subjects with NGT): 4.6 fold
increase of 240-min ISR iAUC/glucose iAUC compared with albumin ([4]; subjects with NGT): 1.7 fold
time of peak early insulin secretory response (ISR) ([4]; subjects with NGT, time into the GGI): ≤ 10 min
ISR iAUC during the first 40 min of the GGI ([4]; subjects with T2DM, G+X vs GIP alone P = 0.18): 10,062 ± 2,290 pmol insulin secreted/40 min
increase of ISR iAUC during the first 40 min compared with albumin ([4]; subjects with T2DM): 8.7 fold
increase of 240-min ISR iAUC/glucose iAUC compared with albumin ([4]; subjects with T2DM): 1.9 fold
